Data published in ChEMBL document CHEMBL3739387, “Discovery and SAR of Novel and Selective Inhibitors of Urokinase Plasminogen Activator (uPA) with an Imidazo[1,2-a]pyridine Scaffold” (J Med Chem, 2015).
The source made the active and inactive calls. The rule behind the calls is not given here.

Experiments:
[1] = target: T1, Urokinase-type plasminogen activator (Homo sapiens, UniProt P00749); experiment: Inhibition of human uPA using pyro-Glu-Gly-Arg-pNA as substrate assessed as para-nitroaniline release from substrate measured for 5 mins by spectrophotometric assay
[2] = target: T1, Urokinase-type plasminogen activator; experiment: Reversible inhibition of human uPA using pyro-Glu-Gly-Arg-pNA as substrate assessed as para-nitroaniline release from substrate measured for 5 mins by spectrophotometry based enzyme kinetics assay
[3] = target: Tissue-type plasminogen activator (Homo sapiens, UniProt P00750); experiment: Inhibition of recombinant human tPA using H-D-Ile-Pro-L-Arg-pNA-2HCl as substrate at 100 uM measured for 5 mins by spectrophotometric assay
Sequence of Tissue-type plasminogen activator (P00750 36-562 limits assumed): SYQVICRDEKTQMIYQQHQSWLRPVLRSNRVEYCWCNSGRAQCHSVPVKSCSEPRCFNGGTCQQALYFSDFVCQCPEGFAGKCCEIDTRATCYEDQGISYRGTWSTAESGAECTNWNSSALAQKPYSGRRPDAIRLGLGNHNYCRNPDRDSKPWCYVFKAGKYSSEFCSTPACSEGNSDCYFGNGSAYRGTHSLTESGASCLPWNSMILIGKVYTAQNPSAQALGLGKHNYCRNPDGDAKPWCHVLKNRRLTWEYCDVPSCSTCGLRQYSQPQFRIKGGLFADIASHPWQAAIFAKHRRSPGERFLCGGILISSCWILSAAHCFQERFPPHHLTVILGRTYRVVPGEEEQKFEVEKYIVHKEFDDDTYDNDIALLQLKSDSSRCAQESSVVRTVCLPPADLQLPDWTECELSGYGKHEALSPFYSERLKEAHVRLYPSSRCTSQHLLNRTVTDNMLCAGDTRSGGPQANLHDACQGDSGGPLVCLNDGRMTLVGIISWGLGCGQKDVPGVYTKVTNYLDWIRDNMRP

[4] = target: T1, Urokinase-type plasminogen activator; experiment: Slow dissociating inhibition of human uPA using pyro-Glu-Gly-Arg-pNA as substrate assessed as para-nitroaniline release from substrate measured for 5 mins by spectrophotometry based enzyme kinetics assay
Plasma kallikrein = Plasma kallikrein (Homo sapiens, UniProt P03952); experiment: Inhibition of human plasma kallikrein using D-Pro-Phe-Arg-pNA-2HCl as substrate at 100 uM measured for 5 mins by spectrophotometric assay; format: cell-free
Sequence of Plasma kallikrein (P03952 20-390 limits assumed): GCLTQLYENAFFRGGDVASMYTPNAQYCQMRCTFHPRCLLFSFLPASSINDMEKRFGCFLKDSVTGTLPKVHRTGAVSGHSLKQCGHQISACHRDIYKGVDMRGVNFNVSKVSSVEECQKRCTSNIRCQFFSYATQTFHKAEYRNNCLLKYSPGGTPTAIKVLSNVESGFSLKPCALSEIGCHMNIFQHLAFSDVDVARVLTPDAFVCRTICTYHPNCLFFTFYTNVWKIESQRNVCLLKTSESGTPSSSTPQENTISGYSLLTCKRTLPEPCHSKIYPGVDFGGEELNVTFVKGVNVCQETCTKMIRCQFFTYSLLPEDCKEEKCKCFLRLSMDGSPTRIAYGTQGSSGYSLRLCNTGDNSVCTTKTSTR
Sequence of Plasma kallikrein (P03952 391-638 limits assumed): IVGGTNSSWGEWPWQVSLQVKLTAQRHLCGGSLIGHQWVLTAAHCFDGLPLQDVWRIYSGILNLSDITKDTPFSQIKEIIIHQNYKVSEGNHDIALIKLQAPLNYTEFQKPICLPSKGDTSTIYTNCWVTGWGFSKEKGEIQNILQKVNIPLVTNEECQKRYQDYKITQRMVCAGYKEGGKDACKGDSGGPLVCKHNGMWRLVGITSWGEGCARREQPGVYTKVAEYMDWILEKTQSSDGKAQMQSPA
Method in brief: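 Human plasma kallikrein, chromogenic substrate CS-31(02) (Km 269 μM) at 269 μM in assay. 50 mM HEPES at pH 7.4. Absorbance at 405 nm over 5 min at 37 °C, duplicates.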

Plasminogen = Plasminogen (Homo sapiens, UniProt P00747); experiment: Inhibition of human plasma plasmin using pyroGlu-Pro-Arg-pNA-HCl as substrate at 100 uM measured for 5 mins by spectrophotometric assay; format: cell-free
Sequence of Plasminogen (P00747 97-580 limits assumed): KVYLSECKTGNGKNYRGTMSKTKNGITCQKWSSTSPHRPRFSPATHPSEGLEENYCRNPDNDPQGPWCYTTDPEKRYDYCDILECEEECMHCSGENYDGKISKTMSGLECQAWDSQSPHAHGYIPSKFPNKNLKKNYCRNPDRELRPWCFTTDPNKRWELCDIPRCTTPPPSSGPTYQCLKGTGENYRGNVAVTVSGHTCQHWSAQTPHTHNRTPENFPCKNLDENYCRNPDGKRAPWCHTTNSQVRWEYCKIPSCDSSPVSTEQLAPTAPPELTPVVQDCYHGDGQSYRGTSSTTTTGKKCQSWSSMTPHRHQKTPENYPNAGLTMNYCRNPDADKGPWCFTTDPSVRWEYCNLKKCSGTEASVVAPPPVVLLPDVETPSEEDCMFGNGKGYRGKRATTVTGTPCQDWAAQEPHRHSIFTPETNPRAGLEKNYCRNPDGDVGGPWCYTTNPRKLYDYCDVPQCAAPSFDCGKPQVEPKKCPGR
Sequence of Plasminogen (P00747 581-810 limits assumed): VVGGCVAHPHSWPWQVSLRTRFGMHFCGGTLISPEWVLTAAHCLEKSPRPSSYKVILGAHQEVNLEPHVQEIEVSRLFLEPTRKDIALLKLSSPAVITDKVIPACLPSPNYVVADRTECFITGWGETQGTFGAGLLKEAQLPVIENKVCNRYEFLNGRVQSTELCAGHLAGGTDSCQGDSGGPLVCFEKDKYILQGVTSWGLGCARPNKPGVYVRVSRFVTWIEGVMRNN
Method in brief: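 Plasmin purified from human plasma. Substrate pyroGlu-Pro-Arg-pNA (CS-21(66), Km 400 μM) at 400 μM in assay. HEPES pH 7.0, 37 °C, absorbance at 405 nm followed for 5 min, duplicates.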

Coagulation factor X = Coagulation factor X (Homo sapiens, UniProt P00742); experiment: Inhibition of purified human factor 10a using Suc-Ile-Glu(yPip)-GlyArg-pNa-HCl as substrate at 100 uM measured for 5 mins by spectrophotometric assay
Sequence of Coagulation factor X (P00742 41-179 limits assumed): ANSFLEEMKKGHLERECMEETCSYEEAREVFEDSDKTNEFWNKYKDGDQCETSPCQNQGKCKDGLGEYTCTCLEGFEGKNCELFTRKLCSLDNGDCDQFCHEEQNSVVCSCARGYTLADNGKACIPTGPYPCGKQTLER
Sequence of Coagulation factor X (P00742 235-488 limits assumed): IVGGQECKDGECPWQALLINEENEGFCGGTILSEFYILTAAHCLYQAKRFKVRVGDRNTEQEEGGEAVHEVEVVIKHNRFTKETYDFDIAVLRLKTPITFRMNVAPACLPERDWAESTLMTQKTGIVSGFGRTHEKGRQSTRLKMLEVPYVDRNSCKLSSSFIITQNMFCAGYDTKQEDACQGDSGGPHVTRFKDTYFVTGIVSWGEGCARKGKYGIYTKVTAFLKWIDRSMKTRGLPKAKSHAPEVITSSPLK
Method in brief: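 Purified human factor Xa, substrate Suc-Ile-Glu(γPip)-Gly-Arg-pNA (CS-11(32)) at 411 μM in assay. HEPES pH 8.2. Read at 405 nm for 5 min at 37 °C, duplicate wells.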

Bos taurus = organism: Bos taurus; experiment: Inhibition of bovine pancreatic trypsin using Na-benzoyl-D,L-Arg-pNA-HCl as substrate at 100 uM measured for 5 mins by spectrophotometric assay
[5] = target: T2, Coagulation factor VII (Homo sapiens) (UniProt P08709); experiment: Inhibition of purified human factor 7a using MeSO2-Cha-Abu-Arg-pNA as substrate at 100 uM measured for 5 mins by spectrophotometric assay
T2 sequence (whole entry): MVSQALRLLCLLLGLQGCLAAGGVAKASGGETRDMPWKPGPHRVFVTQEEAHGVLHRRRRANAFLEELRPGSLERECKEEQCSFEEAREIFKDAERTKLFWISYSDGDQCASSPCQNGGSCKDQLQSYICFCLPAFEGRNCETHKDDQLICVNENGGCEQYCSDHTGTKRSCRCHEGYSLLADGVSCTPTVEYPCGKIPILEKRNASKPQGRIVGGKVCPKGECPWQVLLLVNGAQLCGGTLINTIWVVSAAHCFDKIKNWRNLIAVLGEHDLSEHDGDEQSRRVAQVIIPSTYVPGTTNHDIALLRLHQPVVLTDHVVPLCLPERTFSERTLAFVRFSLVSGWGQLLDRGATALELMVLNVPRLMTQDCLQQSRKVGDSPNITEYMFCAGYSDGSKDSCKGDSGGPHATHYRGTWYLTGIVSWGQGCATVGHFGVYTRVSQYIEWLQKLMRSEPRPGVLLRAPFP
Method in brief: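 Purified human plasma FVIIa with tissue factor (Innovin) present. MeSO2-Cha-Abu-Arg-pNA at 800 μM in assay. Buffer 50 mM HEPES pH 7.5, 100 mM NaCl, 5 mM CaCl2, 0.1% BSA.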

[6] = target: T1, Urokinase-type plasminogen activator; experiment: Tight binding inhibition of human uPA using pyro-Glu-Gly-Arg-pNA as substrate assessed as para-nitroaniline release from substrate measured for 5 mins by spectrophotometry based enzyme kinetics assay
Prothrombin = Prothrombin (Homo sapiens, UniProt P00734); experiment: Inhibition of human plasma thrombin using pyroGlu-Pro-Arg-pNA-HCl as substrate at 100 uM measured for 5 mins by spectrophotometric assay; format: cell-free
Method in brief: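 Thrombin from human plasma with pyroGlu-Pro-Arg-pNA (CS-21(66), Km 400 μM) at 415 μM in assay. 50 mM HEPES pH 8.2. pNA release at 405 nm over 5 min at 37 °C, in duplicate.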

[7] = Inhibition of bovine pancreatic trypsin using Nalpha-benzoyl-D,L-Arg-pNA-HCl as substrate measured for 5 mins by spectrophotometric assay; parameters: species or system Bos taurus
[8] = target: T1, Urokinase-type plasminogen activator; experiment: Inhibition of human uPA

N=C(N)Nc1ccc(CNc2c(-c3cc(Cl)cc(Cl)c3)nc3ccccn23)cc1 gave an IC50 [1] of 99.2 µM.
N=C(N)Nc1ccc(CCNc2cnc3ccccn23)cc1 showed an IC50 [1] of 19.4 µM.
NC[C@H]1CC[C@H](Nc2cnc3ccccn23)CC1 gave an IC50 [1] of 500 µM.
For N=C(N)Nc1ccc(CNc2c(-c3cccnc3)nc3ccc(C(N)=O)cn23)cc1, the IC50 [1] was 27.3 µM.
N=C(N)Nc1ccc(CNc2c(-c3ccccc3)nc3ccccn23)cc1 gave an IC50 [1] of 30.1 µM.
For CN1CCN(CCNC(=O)c2ccn3c(NCc4ccc(NC(=N)N)cc4)cnc3c2)CC1, the inhibition [2] was “Active”, the inhibition [3] was 2.8% and the inhibition [4] was “Active”. For the same compound, the inhibition (Plasma kallikrein) was 0%, the inhibition (Plasminogen) was 0% and the inhibition (Coagulation factor X) was 12.2%. For the same compound, the inhibition (Bos taurus) was 32%, the inhibition [5] was 2% and the inhibition [6] was “Active”. The IC50 [1] was 0.404 µM and the inhibition (Prothrombin) was 6.6%.
In the case of N=C(N)Nc1ccc(CNc2c(Cc3cccc(Cl)c3)nc3ccccn23)cc1, the IC50 [1] is reported as 18 µM.
In the case of NCCOc1c(Cl)cc(Nc2cnc3ccccn23)cc1Cl, the IC50 [1] is reported as 500 µM.
For N=C(N)NC(=O)c1nc(Cl)c(N)nc1N [AMILORIDE], the inhibition [3] was 1%, the inhibition (Plasma kallikrein) was 0% and the inhibition (Plasminogen) was 0%. It also gave an inhibition (Coagulation factor X) of 3.5%, an inhibition [5] of 7.4% and an IC50 [7] of 31.8 µM. It also gave an inhibition (Prothrombin) of 5.2%.
N=C(N)Nc1ccc(CNc2c(CN)nc3ccccn23)cc1 gave an IC50 [1] of 9.3 µM.
In the case of COC(=O)c1ccn2c(NCc3ccc(NC(=N)N)cc3)c(-c3cccnc3)nc2c1, the IC50 [1] is reported as 15 µM.
In the case of NCCOc1ccc(Nc2cnc3ccccn23)cc1, the IC50 [1] is reported as > 1000 µM.
For CCCCNC(=O)c1ccc2nc(-c3cccnc3)c(NCc3ccc(NC(=N)N)cc3)n2c1, the IC50 [1] was 60.8 µM.
Work on Cc1cccn2c(NCc3ccc(NC(=N)N)cc3)c(-c3cccnc3)nc12 yielded an IC50 [1] of 27.4 µM.
Work on N=C(N)Nc1ccc(CCNc2c(-c3cccc(Cl)c3)nc3cnccn23)cc1 yielded an IC50 [1] of 53.8 µM.
For N=C(N)Nc1ccc(CNc2c(Cc3ccccc3)nc3ccccn23)cc1, the IC50 [1] was 30.2 µM.
Compound N=C(N)Nc1ccc(CNc2c(-c3cccnc3)nc3ccc(F)cn23)cc1 has an IC50 [1] of 57.6 µM.
With N=C(N)Nc1ccc(CNc2cnc3cc(C(=O)NC4CCCC4)ccn23)cc1 the inhibition [2] was “Active”, the inhibition [3] was 11.2% and the inhibition [4] was “Active”. It also gave an inhibition (Plasma kallikrein) of 0%, an inhibition (Plasminogen) of 0% and an inhibition (Coagulation factor X) of 47.8%. For the same compound, the inhibition (Bos taurus) was 37.1%, the inhibition [5] was 4% and the inhibition [6] was “Active”. It also gave an IC50 [1] of 0.174 µM and an inhibition (Prothrombin) of 17.8%.
For N=C(N)c1ccc(CNC(=O)[C@H](CO)NC(=O)[C@@H](CO)NS(=O)(=O)Cc2ccccc2)cc1, the Ki [8] was 0.02 µM.
CCc1nc2ccccn2c1NCc1ccc(NC(=N)N)cc1 showed an IC50 [1] of 48.5 µM.
